Test [1] has as its target T1, C-X-C chemokine receptor type 2 (Homo sapiens, UniProt P25025).
T1 sequence (P25025 whole entry): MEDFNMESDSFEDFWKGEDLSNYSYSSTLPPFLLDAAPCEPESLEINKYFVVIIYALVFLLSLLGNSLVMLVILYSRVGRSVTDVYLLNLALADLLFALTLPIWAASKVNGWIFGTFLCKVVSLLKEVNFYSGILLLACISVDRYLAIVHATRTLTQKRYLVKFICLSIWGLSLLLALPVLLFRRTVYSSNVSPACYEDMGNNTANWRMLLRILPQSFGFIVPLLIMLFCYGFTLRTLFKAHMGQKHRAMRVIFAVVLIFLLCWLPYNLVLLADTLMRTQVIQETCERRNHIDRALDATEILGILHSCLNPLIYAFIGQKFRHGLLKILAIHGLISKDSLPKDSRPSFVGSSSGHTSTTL
Briefly: Antagonist activity at CXCR2 (unknown origin) expressed in U2OS cells cotransfected with beta-arrestin/TEV protease fusion protein and beta-lactamase assessed as inhibition of CXCL8-induced beta arrestin2 recruitment preincubated for 30 mins followed by CXCL8 stimulation and measured after 5 hrs by FRET based fluorescence/Tango assay. It is filed as cell-based.

Test [2] concerns the target T2, C-X-C chemokine receptor type 2 (Homo sapiens) (UniProt P25025).
T2 sequence (whole entry): T1 sequence (P25025 whole entry)
Nature of the test: Antagonist activity at CXCR2 (unknown origin) expressed in HEK293T cells cotransfected with GFP and p22F assessed as inhibition of CXCL8-reduced cAMP production at 10 uM incubated for 10 mins followed by CXCL8 stimulation and measured after 10 mins by luminescence based assay. The following applies: time 20.0 min. The class given is functional, cell-based. An outline of the steps: (§1)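 293T-CXCR2-GFP-p22F cells express a cAMP-sensitive firefly luciferase. They were seeded at 30000 cells/well overnight in CO2-independent medium with 10% FBS, then incubated with 1% cAMP reagent for 2 h at 37 °C. Cells were pretreated with compound for 10 min, given CXCL8 (50 nM) for 10 min, then stimulated with forskolin (50 μM) until maximal signal (~80 min). Luminescence read-out.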

Test [3] deals with T2, C-X-C chemokine receptor type 2 (Homo sapiens). Nature of the test: Antagonist activity at CXCR2 (unknown origin) expressed in HEK293T cells cotransfected with GFP and p22F assessed as inhibition of […] at 30 uM incubated at 37 degC for 30 min and at room temperature for 30 min by fluorescence based assay. The class given is functional, cell-based. The following applies: time 60.0 min. The method, boiled down:
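293T-CXCR2-GFP cells were seeded at 30000 cells/well and loaded next day with Fluo-4 NW dye plus probenecid ([…] final). Loading was 30 min at 37 °C, then 30 min at room temperature, protected from light. Compound and CXCL8 (300 nM, by injector) were added. Fluorescence was read immediately (ex 490/em 535 nm) and normalized to the pre-stimulation baseline.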
(Calcium assays in cells follow changes in intracellular calcium, usually with a dye or a luminescent sensor.)

The target is the same in test [4]. Nature of the test: Antagonist activity at CXCR2 (unknown origin) expressed in HEK293T cells cotransfected with GFP assessed as inhibition of CXCL8-induced ERK1/2 phosphorylation pretreated at 10 to 30 uM followed by treated with CXCL8 by immunoblot assay. It is filed as cell-based. The following applies: dose 10-30 µM. The method, boiled down:
(§2)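 293T-CXCR2-GFP cells (5 x 10^5/well) were attached overnight, treated with compounds and lysed in RIPA buffer with protease/phosphatase inhibitors. Lysates were normalized by BCA and resolved on 10% SDS-PAGE. Blots were probed overnight at 4 °C with antibodies (1:500-1:1000) to p-ERK1/2, p-JNK, p-cJUN or p-p38, then with a fluorescent secondary antibody, and imaged by infrared imaging.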
(In general: A western blot detects proteins with antibodies after separation by electrophoresis.)

Test [5] shares this target. Nature of the test: Antagonist activity at CXCR2 (unknown origin) expressed in HEK293T cells cotransfected with GFP assessed as inhibition of CXCL8-induced p38 phosphorylation at 10 to 30 uM post CXCL8 treatment by immunoblot assay. The class given is cell-based. The following applies: dose 10-30 µM. The method, boiled down:
as §2

Test [6] has the same target. Briefly: Antagonist activity at CXCR2 (unknown origin) expressed in HEK293T cells cotransfected with GFP assessed as inhibition of CXCL8-induced JNK phosphorylation at 10 to 30 uM post CXCL8 treatment by immunoblot assay. It is filed as cell-based. The following applies: dose 10-30 µM. An outline of the steps: as §2
Test [7] shares this target. Briefly: Antagonist activity at CXCR2 (unknown origin) expressed in HEK293T cells cotransfected with GFP assessed as inhibition of CXCL8-induced cJUN phosphorylation at 10 to 30 uM post CXCL8 treatment by immunoblot assay. The class given is cell-based. The following applies: dose 10-30 µM. The method, boiled down:
as §2

Test [8] has the same target. Briefly: Antagonist activity at CXCR2 (unknown origin) expressed in HEK293T cells cotransfected with GFP assessed as inhibition of CXCL8-induced AKT phosphorylation at 10 to 30 uM post CXCL8 treatment by immunoblot assay. It is filed as cell-based. The following applies: dose 10-30 µM.
The test system of the next test is U2OS. Briefly: Antimigratory activity against human U2OS cells overexpressing CXCR2/bla assessed as reduction in CXCL8-mediated wound closure at 10 uM incubated for 20 mins followed by CXCL8 stimulation and measured after 24 hrs by Giemsa staining based scratch wound healing assay. It is filed as functional, cell-based. The following applies: time 24.3 hrs. An outline of the steps:
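CXCR2-bla U2OS cells were seeded at 35000/well in DMEM with 1% FBS overnight and scratched with a pipette tip. Compounds (10 μM) were added for 20 min, then CXCL8 (60 nM) for 24 h; unstimulated wells served as control. Cells were methanol-fixed, Giemsa-stained and imaged by transmitted light. Two independent experiments were run in duplicate.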

The test system of the next test is SK-OV-3. Briefly: Inhibition of colony formation in human SK-OV-3 cells at 8.9 to 20 uM incubated for 7 to 10 days in presence of doxorubicin by crystal violet staining based assay. The class given is functional, cell-based. The following applies: dose 8.9-20 µM, time 7-10 day. An outline of the steps:
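Colony formation: cells were seeded at 300/well, attached overnight, then treated with compounds for 7-10 days until colonies formed in DMSO wells. Colonies were stained with 0.05% crystal violet for 30 min and washed with water.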

The target in test [9] is T2, C-X-C chemokine receptor type 2 (Homo sapiens). Nature of the test: Antagonist activity at CXCR2 (unknown origin) expressed in U2OS cells cotransfected with beta-arrestin/TEV protease fusion protein and beta-lactamase assessed as inhibition of CXCL8-induced beta arrestin2 recruitment at 10 uM preincubated for 30 mins followed by CXCL8 stimulation and measured after 5 hrs by FRET based fluorescence/Tango assay relative to control. The class given is cell-based. The method, boiled down:
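Tango assay: CXCR2-bla or CXCR4-bla U2OS cells were seeded at 11000/well for 24 h in DMEM with 1% dialyzed FBS. Cells were pretreated with inhibitor for 30 min, then given CXCL8 (12 nM; CXCR2) or SDF-1α (60 nM; CXCR4) for 5 h at 37 °C. […] IC50 is the mean±SD of ≥3 independent experiments.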

The target of test [10] is C-X-C chemokine receptor type 4 (Homo sapiens, UniProt P61073). Briefly: Antagonist activity at CXCR4 (unknown origin) expressed in U2OS cells cotransfected with beta-arrestin/TEV protease fusion protein and beta-lactamase assessed as inhibition of SDF1-alpha-induced beta arrestin2 recruitment preincubated for 30 mins followed by SDF1-alpha stimulation and measured after 5 hrs by FRET based fluorescence/Tango assay. For orientation: Recruitment of arrestin is a read-out of receptor activation apart from second messengers.

In test [11] the target is T3, Translocator protein (Homo sapiens, UniProt P30536). Briefly: Inhibition of PBR (unknown origin) at 10 uM by radioligand binding assay relative to control. The method, boiled down: (§3)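 Primary radioligand binding screen across 50 GPCRs at a single concentration of 10 μM. Compounds with ≥50% inhibition went on to secondary binding.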
In test [12] the target is T4, Alpha-2A adrenergic receptor (Homo sapiens) (UniProt P08913).
T4 sequence (whole entry): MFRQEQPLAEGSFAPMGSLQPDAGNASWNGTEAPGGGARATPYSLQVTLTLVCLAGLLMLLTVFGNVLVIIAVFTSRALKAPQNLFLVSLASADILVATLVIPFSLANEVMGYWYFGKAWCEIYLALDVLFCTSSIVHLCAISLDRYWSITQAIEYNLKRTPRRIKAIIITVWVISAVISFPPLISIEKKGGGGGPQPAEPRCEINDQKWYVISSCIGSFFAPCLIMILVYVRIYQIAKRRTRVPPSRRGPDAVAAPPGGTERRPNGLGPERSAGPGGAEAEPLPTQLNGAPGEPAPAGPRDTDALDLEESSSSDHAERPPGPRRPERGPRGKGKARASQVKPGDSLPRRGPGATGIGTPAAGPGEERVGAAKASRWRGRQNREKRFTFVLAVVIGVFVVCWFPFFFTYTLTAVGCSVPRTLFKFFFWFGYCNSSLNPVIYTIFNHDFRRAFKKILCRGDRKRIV
Briefly: Inhibition of alpha 2a-adrenergic receptor (unknown origin) at 10 uM by radioligand binding assay relative to control. An outline of the steps:
as §3

Test [13] deals with T3, Translocator protein. Briefly: Inhibition of PBR (unknown origin) by radioligand binding assay. An outline of the steps:
(§4)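 Secondary radioligand binding assay determining equilibrium binding affinity (Ki).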

In test [14] the target is T5, Alpha-2A adrenergic receptor (Homo sapiens, UniProt P08913).
T5 sequence (P08913 whole entry): T4 sequence (whole entry)
Nature of the test: Inhibition of alpha 2a-adrenergic receptor (unknown origin) by radioligand binding assay. An outline of the steps: as §4

Test [15] addresses T1, C-X-C chemokine receptor type 2. Briefly: Inhibition of CXCR2 (unknown origin) expressed in HEK293T cells cotransfected with GFP-p22F assessed as reduction in IL-8-induced cAMP incubated for 10 mins followed by IL-8 stimulation and measured after 10 mins by luminescence based assay. It is filed as functional, cell-based. An outline of the steps: as §1

pIC50, pKi: −log10 of the molar value. Active and inactive are the calls of the source. The calls are words filed in the database; no cut-off is given here.

T3 sequence (P30536 whole entry): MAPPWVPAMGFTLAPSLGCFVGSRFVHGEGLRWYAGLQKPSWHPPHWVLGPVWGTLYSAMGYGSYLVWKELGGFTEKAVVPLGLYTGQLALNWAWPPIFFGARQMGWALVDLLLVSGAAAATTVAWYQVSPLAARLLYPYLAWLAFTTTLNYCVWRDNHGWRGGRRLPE
Chain of C-X-C chemokine receptor type 4 (P61073 whole entry, the tested form may be a part): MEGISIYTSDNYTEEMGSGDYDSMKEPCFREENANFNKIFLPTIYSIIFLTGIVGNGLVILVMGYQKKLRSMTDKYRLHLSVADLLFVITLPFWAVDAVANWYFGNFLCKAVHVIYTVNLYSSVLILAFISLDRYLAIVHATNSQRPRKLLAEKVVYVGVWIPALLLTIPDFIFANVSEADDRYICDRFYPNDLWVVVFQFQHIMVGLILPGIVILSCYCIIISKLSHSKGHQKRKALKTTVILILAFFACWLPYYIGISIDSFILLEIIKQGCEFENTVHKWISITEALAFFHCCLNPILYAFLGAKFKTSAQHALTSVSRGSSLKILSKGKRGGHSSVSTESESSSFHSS

With `CC(C)(C)OC(=O)c1c(NC(=S)Nc2ccc(F)cc2)sc2c1CCOC2`, the pIC50 was 5.96 in [1] and less than 4.52 in [10]. Besides, the outcome in test [2], in test [3], in test [5], in test [6], in test [7] and in [8] was inactive. In addition, the outcome in test [4] (filed as antagonist) was Active. Besides, the inhibition entry in the test with U2OS and in the test with SK-OV-3 was “Active” in each case. Moreover, in test [9], the inhibition was found to be 87%.

For the compound `C[C@@H](NC(=S)Nc1sc2c(c1C(=O)OC(C)(C)C)CCOC2)c1ccccc1`, the pIC50 in test [1] is 5.80; in test [10], less than 4.52. For the same compound, the inhibition at Translocator protein [11] is 64%; in test [12] it was 59%. The pKi (at Translocator protein [13]; in test [14]) was less than 5.00 throughout. The outcome in test [2], in test [5], in [6], in test [7] and in test [8] was inactive. Also, in test [4] (filed as antagonist), the outcome was Active. Also, the inhibition result in the test with U2OS and in the test on SK-OV-3 was “Active” in each case.

In the case of `CSc1nnc2n(-c3ccccc3)c(=O)c3c4c(sc3n12)CCC[C@H]4C`, the pIC50 in test [15] was 5.11. In test [2] (filed as antagonist), the result was Active. In addition, the outcome in test [3] and in test [4] was inactive.

What is called pIC50 is −log10 of the IC50, conventionally taken in molar units. Broadly, the inhibition is how much of the control response was suppressed. The term pKi denotes the negative decadic logarithm of the Ki, by convention in mol/L.

Values taken from ChEMBL document CHEMBL4765436, “Discovery, structure-activity relationship study and biological evaluation of 2-thioureidothiophene-3-carboxylates as a novel class of C-X-C chemokine receptor 2 (CXCR2) antagonists” (Eur J Med Chem, 2020).
